The subject of experiment [1] is HT-29. The experiment can be described thus: In vitro cytotoxicity against HT-29 (human colon adenocarcinoma) cell line. The format is functional, cell-based. The gist of the method:
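Human colon carcinoma HT-29 cells, 3000/well in DMEM with 10% FBS, attached 24 h. Free bases dissolved in DMSO, final DMSO <1%, added as 1:4 serial dilutions. Exposure 72 h at 37 °C, 5% CO2. MTT added for 4 h, formazan solubilized overnight in 25% SDS (pH 2), absorbance read at 550 nm. IC50 taken as concentration giving 50% of control growth.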

The subject of experiment [2] is Mus musculus. The experiment can be described thus: Median survival time of Compound on C57B1/6 mice which was implanted intraperitoneally with M5076 murine sarcoma cells at the dose of 3.3 mg/kg (dose administered intraperitoneally on days 1, 5 and 9). The conditions noted are these: route intraperitoneal. The format is functional. In a few lines:
(§1)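 M5076 murine sarcoma, 10^6 cells implanted intraperitoneally into C57Bl/6 mice. Median survival time recorded for treated (T) and control (C) groups. %T/C calculated as the treated median survival relative to the control median survival, times 100.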

The test system of experiment [3] is Mus musculus. Briefly: Median survival time of treated mice (T) compared to controls expressed as a percentage (%T/C) at the dose of 5.0 mg/kg (dose administered intraperitoneally on days 1, 5 and 9). The conditions noted are these: route intraperitoneal. The format is functional. In a few lines:
as §1

Experiment [4] deals with Mus musculus. Briefly: Median survival time of Compound on C57B1/6 mice which was implanted intraperitoneally with M5076 murine sarcoma cells at the dose of 5.0 mg/kg (dose administered intraperitoneally on days 1, 5 and 9). The format is functional. The conditions noted are these: route intraperitoneal. The gist of the method: as §1
The subject of experiment [5] is Mus musculus. The experiment can be described thus: Median survival time of treated mice (T) compared to controls expressed as a percentage (%T/C) at the dose of 2.2 mg/kg (dose administered intraperitoneally on days 1, 5 and 9). The format is functional. The conditions noted are these: route intraperitoneal. The gist of the method:
as §1

The subject of experiment [6] is Mus musculus. Briefly: Median survival time of treated mice (T) compared to controls expressed as a percentage (%T/C) at the dose of 7.5 mg/kg (dose administered intraperitoneally on days 1, 5 and 9). The format is functional. The conditions noted are these: route intraperitoneal. The gist of the method:
as §1

Experiment [7] has as its system Mus musculus. Briefly: Median survival time of treated mice (T) compared to controls expressed as a percentage (%T/C) at the dose of 3.3 mg/kg (dose administered intraperitoneally on days 1, 5 and 9). The format is functional. The conditions noted are these: route intraperitoneal. In a few lines: as §1
Experiment [8] deals with Mus musculus. The experiment can be described thus: Median survival time of Compound on C57B1/6 mice which was implanted intraperitoneally with M5076 murine sarcoma cells at the dose of 2.2 mg/kg (dose administered intraperitoneally on days 1, 5 and 9). The format is functional. The conditions noted are these: route intraperitoneal. In a few lines: as §1
The subject of experiment [9] is Mus musculus. Briefly: Median survival time of Compound on C57B1/6 mice which was implanted intraperitoneally with M5076 murine sarcoma cells at the dose of 7.5 mg/kg (dose administered intraperitoneally on days 1, 5 and 9). The format is functional. The conditions noted are these: route intraperitoneal. The gist of the method: as §1
Experiment [10] deals with Mus musculus. The experiment can be described thus: Median survival time of Compound on C57B1/6 mice which was implanted intraperitoneally with M5076 murine sarcoma cells at the dose of 0.8 mg/kg (dose administered intraperitoneally on days 1, 5 and 9). The conditions noted are these: route intraperitoneal. The format is functional. The gist of the method:
(§2)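 M5076 murine sarcoma cells (10^6) implanted ip in C57Bl/6 mice. Agent given as its dimethanesulfonate salt dissolved in water. Median survival time (MST) recorded for treated and concurrent control groups. Activity expressed as %T/C, the treated MST as a percentage of the control MST.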

For experiment [11], the system named is Mus musculus. The experiment can be described thus: Median survival time of treated mice (T) compared to controls expressed as a percentage (%T/C) at the dose of 1.2 mg/kg (dose administered intraperitoneally on days 1, 5 and 9). The format is functional. The conditions noted are these: route intraperitoneal. In a few lines:
as §2

Experiment [12] deals with Mus musculus. Briefly: Median survival time of treated mice (T) compared to controls expressed as a percentage (%T/C) at the dose of 0.8 mg/kg (dose administered intraperitoneally on days 1, 5 and 9). The format is functional. The conditions noted are these: route intraperitoneal. The gist of the method: as §2
Experiment [13] deals with Mus musculus. Briefly: Median survival time of Compound on C57B1/6 mice which was implanted intraperitoneally with M5076 murine sarcoma cells at the dose of 1.8 mg/kg (dose administered intraperitoneally on days 1, 5 and 9). The format is functional. The conditions noted are these: route intraperitoneal. In a few lines:
as §2

Experiment [14] deals with Mus musculus. The experiment can be described thus: Median survival time of Compound on C57B1/6 mice which was implanted intraperitoneally with M5076 murine sarcoma cells at the dose of 1.2 mg/kg (dose administered intraperitoneally on days 1, 5 and 9). The format is functional. The conditions noted are these: route intraperitoneal. The gist of the method:
as §2

The test system of experiment [15] is Mus musculus. The experiment can be described thus: Median survival time of treated mice (T) compared to controls expressed as a percentage (%T/C) at the dose of 1.8 mg/kg (dose administered intraperitoneally on days 1, 5 and 9). The conditions noted are these: route intraperitoneal. The format is functional. In a few lines: as §2

Usually IC50 stands for the concentration that inhibits the measured activity by half. In the case of `CN(CCN(C)CCN1C(=O)c2cccc3cc4ccccc4c(c23)C1=O)CCN1C(=O)c2cccc3cc4ccccc4c(c23)C1=O`, it took 75 nM to reach half-maximal inhibition in experiment [1] (IC50).

The compound `O=C1c2cccc3cc4ccccc4c(c23)C(=O)N1CCNCCCCCNCCN1C(=O)c2cccc3cc4ccccc4c(c23)C1=O` had an IC50 in experiment [1] of 9 nM.

For `CN(C)CCN1C(=O)c2cccc3cc([N+](=O)[O-])cc(c23)C1=O` [MITONAFIDE], the IC50 in [1] was 600 nM.

`O=C1c2cccc3cc4ccccc4c(c23)C(=O)N1CCN1CCCN(CCN2C(=O)c3cccc4cc5ccccc5c(c34)C2=O)C1`: the IC50 in [1] is 2 nM.

Regarding `CN(C)CCN1C(=O)c2cccc3cc4ccccc4c(c23)C1=O` [AZONAFIDE], the IC50 in experiment [1] was found to be 140 nM.

In experiment [1], `O=C1c2cccc3cc4ccccc4c(c23)C(=O)N1CCNCCNCCN1C(=O)c2cccc3cc4ccccc4c(c23)C1=O` displayed an IC50 of 9 nM.

`O=C1c2cccc3cc4ccccc4c(c23)C(=O)N1CCCNCCN1C(=O)c2cccc3cc4ccccc4c(c23)C1=O` showed an IC50 in experiment [1] of 2000 nM.

In experiment [1], `O=C1c2cccc3cc4ccccc4c(c23)C(=O)N1CCCNCCCNCCCN1C(=O)c2cccc3cc4ccccc4c(c23)C1=O` returned an IC50 of 90 nM.

Usually T/C stands for the ratio of treated to control. In the case of `O=C1c2cccc3cccc(c23)C(=O)N1CCNCCCNCCN1C(=O)c2cccc3cccc(c23)C1=O` [ELINAFIDE], the MST in experiment [2] came out at 21.5 days; in experiment [4], 24 days; in experiment [8], 21.5 days; in [9], 21 days. Also, the T/C in experiment [3] was determined as 102%; in experiment [5] it was 91%; in [6] it was 89%; in experiment [7] it was 91%. In addition, the IC50 in experiment [1] came out at 14 nM.

On to `O=C1c2cccc3cc4ccccc4c(c23)C(=O)N1CCCCNCCCN1C(=O)c2cccc3cc4ccccc4c(c23)C1=O`, for which the IC50 in [1] came to 70 nM.

In [1], `O=C1c2cccc3cc4c([N+](=O)[O-])cccc4c(c23)C(=O)N1CCNCCCNCCN1C(=O)c2cccc3cc4c([N+](=O)[O-])cccc4c(c23)C1=O` had an IC50 of 35 nM.

Regarding `O=C1c2cccc3cc4ccccc4c(c23)C(=O)N1CCCNCCCN1C(=O)c2cccc3cc4ccccc4c(c23)C1=O`, in [1], the midpoint of inhibition, the IC50, lay at 20 nM.

`CN(CCCN1C(=O)c2cccc3cc4ccccc4c(c23)C1=O)CCCN1C(=O)c2cccc3cc4ccccc4c(c23)C1=O` gave an IC50 in experiment [1] of 19 nM.

In [1], `O=C1c2cccc3cc4ccccc4c(c23)C(=O)N1CCNCCCNCCN1C(=O)c2cccc3cc4ccccc4c(c23)C1=O` had an IC50 of 4 nM. Further, the MST came to 31.5 days in experiment [10], 31.2 days in experiment [13] and 34 days in [14]. The results for the T/C in [11], in [12] and in [15] were 155%, 143% and 143%, respectively.

On to `O=C1c2cccc3cc4c([N+](=O)[O-])cccc4c(c23)C(=O)N1CCNCCNCCN1C(=O)c2cccc3cc4c([N+](=O)[O-])cccc4c(c23)C1=O`, for which, in experiment [1], inhibition was half-maximal at 95 nM (IC50).

In [1], `O=C1c2cccc3cc4ccccc4c(c23)C(=O)N1CCNCCN1C(=O)c2cccc3cc4ccccc4c(c23)C1=O` had an IC50 of 30 nM.

In [1], `O=C1c2cccc3cc4ccccc4c(c23)C(=O)N1CCNCCCCNCCN1C(=O)c2cccc3cc4ccccc4c(c23)C1=O` displayed an IC50 of 41 nM.

In [1], `O=C1c2cccc3cc4ccccc4c(c23)C(=O)N1CCCNCCCCNCCCN1C(=O)c2cccc3cc4ccccc4c(c23)C1=O` yielded an IC50 of 200 nM.

With `O=C1c2cccc3cc4ccccc4c(c23)C(=O)N1CCCNCCNCCCN1C(=O)c2cccc3cc4ccccc4c(c23)C1=O`, the IC50 in experiment [1] amounted to 95 nM.

In experiment [1], `CN(C)CCN1C(=O)c2cccc3cc(N)cc(c23)C1=O` [AMONAFIDE] registered an IC50 of 3000 nM.
